According to ChEMBL document CHEMBL4406820, “Novel reverse thia-analogs of fosmidomycin: Synthesis and antiplasmodial activity” (Eur J Med Chem, 2019):

Assays:
Acinetobacter baumannii [1] = assay: Antimicrobial activity against Acinetobacter baumannii ATCC BAA 1605 incubated for 18 hrs by microbroth dilution assay; assay type: functional; settings: ATCC BAA 1605, 18 h
Klebsiella pneumoniae [2] = assay: Antimicrobial activity against Klebsiella pneumoniae ATCC 700603 incubated for 18 hrs by microbroth dilution assay; assay type: functional; settings: ATCC 700603, 18 h
Escherichia coli [3] = assay: Antimicrobial activity against Escherichia coli ATCC 25922 incubated for 18 hrs by microbroth dilution assay; assay type: functional; settings: ATCC 25922, 18 h
Klebsiella pneumoniae [4] = assay: Antimicrobial activity against Klebsiella pneumoniae ATCC 13883 incubated for 18 hrs by microbroth dilution assay; assay type: functional; settings: ATCC 13883, 18 h
Escherichia coli [5] = assay: Antimicrobial activity against Escherichia coli ATCC BAA 2469 incubated for 18 hrs by microbroth dilution assay; assay type: functional; settings: ATCC BAA 2469, 18 h
Acinetobacter baumannii [6] = assay: Antimicrobial activity against Acinetobacter baumannii ATCC BAA747 incubated for 18 hrs by microbroth dilution assay; assay type: functional; settings: ATCC BAA747, 18 h
[7] = tested on: Mycobacterium tuberculosis; assay: Antimycobacterial activity against Mycobacterium tuberculosis H37Rv incubated for 5 days by resazurin dye based assay; assay type: functional; settings: 120 h
Pseudomonas aeruginosa = assay: Antimicrobial activity against Pseudomonas aeruginosa ATCC 27853 incubated for 18 hrs by microbroth dilution assay; assay type: functional; settings: ATCC 27853, 18 h
[8] = biological target: T1, 1-deoxy-D-xylulose 5-phosphate reductoisomerase (Escherichia coli, UniProt W8T2T2); assay: Inhibition of recombinant Escherichia coli IspC expressed in Escherichia coli M15 using 1-deoxy-D-xylulose 5-phosphate as substrate by photometric assay
T1 sequence (W8T2T2 whole entry): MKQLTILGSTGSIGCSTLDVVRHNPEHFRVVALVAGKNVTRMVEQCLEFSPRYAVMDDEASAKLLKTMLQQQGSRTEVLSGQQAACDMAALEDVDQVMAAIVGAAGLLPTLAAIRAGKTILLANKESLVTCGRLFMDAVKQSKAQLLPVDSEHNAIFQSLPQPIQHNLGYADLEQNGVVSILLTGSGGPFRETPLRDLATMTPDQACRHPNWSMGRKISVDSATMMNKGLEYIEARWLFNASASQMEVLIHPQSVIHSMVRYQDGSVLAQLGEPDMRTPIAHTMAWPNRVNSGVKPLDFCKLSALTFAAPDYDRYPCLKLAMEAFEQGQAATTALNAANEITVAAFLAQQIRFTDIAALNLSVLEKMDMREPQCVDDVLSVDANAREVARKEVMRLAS
Procedure, shortened: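 E. coli IspC, His-tagged, expressed in E. coli M15 pREP4 (IPTG 1 mM, 36 h at 20 °C) and purified by Ni2+-chelate chromatography to about 95% purity. Reaction mix: 100 mM Tris-HCl pH 7.6, 5 mM MnCl2, 5 mM DTT, 0.5 mM NADPH, 0.02 U enzyme. Inhibitor tested as a 1:3 series from 200 to 0.003 µM. Started with 0.5 mM DXP; NADPH consumption read at 340 nm, room temperature. IC50 fitted from at least eight points.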

Plasmodium falciparum [9] = assay: Antimalarial activity against asexual blood stages of Plasmodium falciparum Dd2 infected in human erythrocytes incubated for 3 days by ELISA; assay type: functional, organism-based; settings: Dd2, 72 h
Procedure, shortened: (§1)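 Asexual blood-stage P. falciparum cultured in human erythrocytes; growth measured by HRP2 double-site sandwich ELISA. IC50 values are the mean of two independent double determinations.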

[10] = biological target: T2, 1-deoxy-D-xylulose 5-phosphate reductoisomerase, apicoplastic (Plasmodium falciparum (isolate 3D7), UniProt Q8IKG4); assay: Inhibition of recombinant Plasmodium falciparum IspC expressed in Escherichia coli using 1-deoxy-D-xylulose 5-phosphate as substrate by photometric assay
T2 sequence (Q8IKG4 whole entry): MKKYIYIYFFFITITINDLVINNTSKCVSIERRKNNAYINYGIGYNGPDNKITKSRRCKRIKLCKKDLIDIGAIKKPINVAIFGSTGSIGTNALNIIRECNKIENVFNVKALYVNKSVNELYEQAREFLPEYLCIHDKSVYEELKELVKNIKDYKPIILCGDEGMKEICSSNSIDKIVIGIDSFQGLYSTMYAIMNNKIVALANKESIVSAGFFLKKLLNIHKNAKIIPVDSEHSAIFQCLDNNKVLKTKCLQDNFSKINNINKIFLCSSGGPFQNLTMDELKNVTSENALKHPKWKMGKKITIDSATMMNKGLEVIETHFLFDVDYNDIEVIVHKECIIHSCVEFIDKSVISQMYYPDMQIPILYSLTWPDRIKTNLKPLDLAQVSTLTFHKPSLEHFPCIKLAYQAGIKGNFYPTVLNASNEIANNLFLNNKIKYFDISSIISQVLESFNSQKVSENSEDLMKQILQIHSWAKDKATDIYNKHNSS
Procedure, shortened: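 P. falciparum IspC expressed in E. coli. Reaction mix: 100 mM Tris-HCl pH 7.6, 5 mM MnCl2, 5 mM DTT, 0.5 mM NADPH, 0.02 U enzyme. Inhibitor tested as a 1:3 series from 200 to 0.003 µM. Started with 0.5 mM DXP; read at 340 nm, room temperature. IC50 calculated from at least eight data points; generally two to three independent determinations.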

Plasmodium falciparum [11] = assay: Antimalarial activity against asexual blood stages of Plasmodium falciparum 3D7 infected in human erythrocytes incubated for 3 days by ELISA; assay type: functional, organism-based; settings: 3D7, 72 h; procedure, shortened: as §1
[12] = biological target: T3, 1-deoxy-D-xylulose 5-phosphate reductoisomerase (Mycobacterium tuberculosis, UniProt P9WNS1); assay: Inhibition of recombinant Mycobacterium tuberculosis IspC expressed in Escherichia coli M15 using 1-deoxy-D-xylulose 5-phosphate as substrate by photometric assay
T3 sequence (P9WNS1 whole entry): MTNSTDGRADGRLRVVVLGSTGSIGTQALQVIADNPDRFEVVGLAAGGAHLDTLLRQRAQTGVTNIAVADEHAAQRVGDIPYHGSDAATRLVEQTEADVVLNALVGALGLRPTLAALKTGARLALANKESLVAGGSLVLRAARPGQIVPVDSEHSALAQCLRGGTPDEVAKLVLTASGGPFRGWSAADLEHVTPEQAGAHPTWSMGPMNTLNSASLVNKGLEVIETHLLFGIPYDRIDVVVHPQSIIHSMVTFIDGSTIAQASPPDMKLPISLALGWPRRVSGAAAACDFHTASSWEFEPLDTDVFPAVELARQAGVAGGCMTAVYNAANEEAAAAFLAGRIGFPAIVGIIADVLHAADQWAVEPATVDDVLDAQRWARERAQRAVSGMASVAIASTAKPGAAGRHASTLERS

[13] = Selectivity index, ratio of IC50 for human HeLa cells to IC50 for Plasmodium falciparum 3D7; assay type: toxicity; settings: read-out: Ratio IC50
Procedure, shortened: (§2)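 Cytotoxicity on HeLa monolayers quantified spectrophotometrically, given as the mean of two independent double determinations. SI is HeLa IC50 divided by the P. falciparum 3D7 IC50.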

HeLa = assay: Cytotoxicity against human HeLa cells assessed as reduction in cell viability incubated for 24 hrs by neutral red assay; assay type: cell-based; procedure, shortened: as §2

Structure (SMILES)	MIC (Acinetobacter baumannii [1])	MIC (Klebsiella pneumoniae [2])	MIC (Escherichia coli [3])	MIC (Klebsiella pneumoniae [4])	MIC (Escherichia coli [5])	MIC (Acinetobacter baumannii [6])	MIC [7]	MIC (Pseudomonas aeruginosa)	IC50 [8]	IC50 (Plasmodium falciparum [9])	IC50 [10]	IC50 (Plasmodium falciparum [11])	IC50 [12]	selectivity ratio [13]	IC50 (HeLa)
Cc1ccc(C(SCC(=O)N(C)O)P(=O)(O)O)cc1 (racemic)	> 100 µM	> 100 µM	> 100 µM	> 100 µM	> 100 µM	> 100 µM	> 100 µM	> 100 µM							
Cc1ccc(C(SCC(=O)NO)P(=O)(O)O)cc1 (racemic)	> 100 µM	> 100 µM	> 100 µM	> 100 µM	> 100 µM	> 100 µM	> 100 µM	> 100 µM	0.29 µM	8 µM	0.032 µM	6.5 µM	8.2 µM	> 150	> 1000 µM
CN(O)C(=O)CS(=O)(=O)C(c1ccc(Cl)c(Cl)c1)P(=O)(O)O (stereo not drawn)	> 100 µM	> 100 µM	> 100 µM	> 100 µM	> 100 µM	> 100 µM	> 100 µM	> 100 µM	11 µM		1 µM	> 100 µM	21 µM		> 1000 µM
CN(O)C(=O)CSC(c1ccc(Cl)c(Cl)c1)P(=O)(O)O (racemic)	> 100 µM	> 100 µM	> 100 µM	> 100 µM	> 100 µM	> 100 µM	> 100 µM	> 100 µM							
CN(O)C(=O)CS(=O)(=O)C(c1cccc2ccccc12)P(=O)(O)O (stereo not drawn)	> 100 µM	> 100 µM	> 100 µM	> 100 µM	> 100 µM	> 100 µM	> 100 µM	> 100 µM	15 µM		823 µM	> 100 µM	621 µM		> 1000 µM
O=CN(O)CCCP(=O)(O)O [FOSMIDOMYCIN SODIUM]									0.22 µM						
COc1cc(OC)cc(C(P(=O)(O)O)S(=O)(=O)CC(=O)NO)c1 (stereo not drawn)	> 100 µM	> 100 µM	> 100 µM	> 100 µM	> 100 µM	> 100 µM	> 100 µM	> 100 µM	4.5 µM		0.22 µM	2.7 µM	194 µM		> 500 µM
CN(O)C(=O)CS(=O)(=O)C(c1cc(F)cc(F)c1)P(=O)(O)O (stereo not drawn)	> 100 µM	> 100 µM	> 100 µM	> 100 µM	> 100 µM	> 100 µM	> 100 µM	> 100 µM	4.3 µM		5.5 µM	19 µM	44 µM		> 1000 µM
Cc1ccc(C(P(=O)(O)O)S(=O)(=O)CC(=O)NO)cc1 (stereo not drawn)									64 µM		65 µM	> 100 µM	> 1000 µM		
COc1cc(OC)cc(C(P(=O)(O)O)S(=O)(=O)CC(=O)N(C)O)c1 (stereo not drawn)									80 µM		3.7 µM	> 100 µM	> 1000 µM		> 1000 µM
Cc1ccc(C(P(=O)(O)O)S(=O)(=O)CC(=O)N(C)O)cc1 (stereo not drawn)	> 100 µM	> 100 µM	> 100 µM	> 100 µM	> 100 µM	> 100 µM	> 100 µM	> 100 µM	36 µM		8.5 µM	> 100 µM	143 µM		> 50 µM
CN(O)C(=O)CS(=O)(=O)C(c1ccccc1)P(=O)(O)O (stereo not drawn)									36 µM		7.6 µM	> 100 µM	115 µM		
CN(O)C(=O)CSC(c1cccc2ccccc12)P(=O)(O)O (racemic)	> 100 µM	> 100 µM	> 100 µM	> 100 µM	> 100 µM	> 100 µM	> 100 µM	> 100 µM							
